By MIC is commonly meant the smallest concentration in the dilution series that meets the test's criterion for growth inhibition.

The text below walks through data of PMC4127500 (Scientific Reports, 2014).

Converted amounts (≈) assume the structure as drawn.

Data set [1] has as its system S. aureus (ATCC33591). The data set can be described thus: Murine non-lethal Staphylococcus aureus infection model. Format: in vivo, C57BL/6 mice. The conditions noted are these: S. aureus infected mice. Summed up: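 C57BL/6 mice (18–22 g, n = 6/group) got i.p. 100 µL of S. aureus ATCC33591 at 2 × 10^5 CFU.mL−1. After 1 h, penicillin or ampicillin (100 or 200 mg.kg−1) or cefotaxime (35 mg.kg−1) was given i.p. at 12, 24, 48 and 72 h over 7 days. Day-7 blood and peritoneal fluid were serially diluted, plated in triplicate on mannitol salt agar, and counted as CFU.mL−1.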

In data set [2] the test system is E. coli 1812446. Briefly: Minimum inhibitory concentration. Format: cell-based. Summed up:
(§1)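 Broth microdilution in Mueller Hinton Broth per CLSI. Inoculum was pre-incubated in TSB at 30°C to 0.5 McFarland. Amoxicillin, ampicillin, cefotaxime and gentamicin were tested over 0.5–1024 µg.mL−1, alone or with test compound at 128 µg.mL−1. Each set was repeated three times.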

Data set [3] has as its system P. aeruginosa 6817. The data set can be described thus: Minimum inhibitory concentration. Format: cell-based. Summed up:
as §1

Data set [4] deals with RAW 264.7 cells. Briefly: MTT cell viability assay. Format: cell-based, murine. The conditions noted are these: RAW 264.7 monocytes; 24 h. Summed up: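 RAW 264.7 cells kept in DMEM with 4 mM L-glutamine, 10% FCS, 2 mM nonessential amino acids and penicillin/streptomycin at 37°C, 5% CO2. Cells were exposed 24 h to test compound or antibiotics, free or combined. Viability was read by MTT (reagent 5 mg.mL−1 in PBS) in three replicates, as % of PBS (pH 7.4) control; mastoparan-L (1–100 μg.mL−1) was the positive control.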

In data set [5] the test system is S. aureus ATCC33591. Briefly: Minimum inhibitory concentration. Format: cell-based. The method, boiled down: as §1
Data set [6] concerns B. cereus 6591. The data set can be described thus: Minimum inhibitory concentration. Format: cell-based. Summed up: as §1
Data set [7] concerns E. coli (TEM-1). Briefly: Minimum inhibitory concentration. Format: cell-based. Summed up: as §1
Data set [8] concerns E. coli 6881. The data set can be described thus: Minimum inhibitory concentration. Format: cell-based. Summed up:
as §1

Data set [9] concerns E. coli 2101123. The data set can be described thus: Minimum inhibitory concentration. Format: cell-based. Summed up:
as §1

The test system of data set [10] is S. aureus 7314. Briefly: Minimum inhibitory concentration. Format: cell-based. The method, boiled down: as §1
For data set [11], the system named is E. coli 1812446 clinical strain. Briefly: Murine non-lethal Escherichia coli infection model. Format: in vivo, C57BL/6 mice. To be noted: E. coli infected mice. The method, boiled down: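 C57BL/6 mice (18–22 g, n = 6/group) got i.p. 200 μl holding 2.5 × 10^8 CFU of E. coli 1812446. One hour later they were treated i.p. with penicillin or ampicillin (100 or 200 mg.kg−1) or gentamicin (10 mg.kg−1), at 12, 24, 48 and 72 h over 7 days. On day 7, blood and peritoneal fluid were serially diluted and plated in triplicate on Mueller Hinton agar at 37°C overnight. Detection limit was 100 CFU.ml−1.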

Where [12] appears, read: E. coli 1812446, in the presence of dBLIP1 (128 µg.mL^−1).
Where [13] appears, read: E. coli 1812446, in the presence of dBLIP2 (128 µg.mL^−1).
The mark [14] stands for this setting: P. aeruginosa 6817, in the presence of dBLIP1 (128 µg.mL^−1).
[15] abbreviates: P. aeruginosa 6817, in the presence of dBLIP2 (128 µg.mL^−1).
Setting [16] is: S. aureus ATCC33591, in the presence of dBLIP1 (128 µg.mL^−1).
Where [17] appears, read: S. aureus ATCC33591, in the presence of dBLIP2 (128 µg.mL^−1).
[18] abbreviates: Staphylococcus aureus, ATCC33591.
[19] abbreviates: B. cereus 6591, in the presence of dBLIP1 (128 µg.mL^−1).
Setting [20] is: B. cereus 6591, in the presence of dBLIP2 (128 µg.mL^−1).
[21] abbreviates: E. coli 6881, in the presence of dBLIP1 (128 µg.mL^−1).
The mark [22] stands for this setting: E. coli 6881, in the presence of dBLIP2 (128 µg.mL^−1).
Setting [23] is: E. coli 2101123, in the presence of dBLIP1 (128 µg.mL^−1).
[24] abbreviates: E. coli 2101123, in the presence of dBLIP2 (128 µg.mL^−1).
[25] abbreviates: S. aureus 7314, in the presence of dBLIP1 (128 µg.mL^−1).
[26] abbreviates: S. aureus 7314, in the presence of dBLIP2 (128 µg.mL^−1).
[27] abbreviates: E. coli (TEM-1), in the presence of dBLIP1 (128 µg.mL^−1).
The mark [28] stands for this setting: E. coli (TEM-1), in the presence of dBLIP2 (128 µg.mL^−1).

On to `CC1(C)S[C@@H]2[C@H](NC(=O)[C@H](N)c3ccccc3)C(=O)N2[C@H]1C(=O)O` [AMP, Ampicillin], for which the results for the “CFU, antibiotic alone” value in data set [1] (200 mg.kg^−1 i.p.), in [11] (100 mg.kg^−1 i.p.) and in data set [11] (200 mg.kg^−1 i.p.) were “CFUs were slightly reduced”, “did not cause any bactericidal effect” and “a lower reduction in CFU”, respectively. For the same compound, the MIC is 512 µg/mL in [2] (setting [12]); 512 µg/mL in data set [2] (setting [13]); above 512 µg/mL in [2] (Escherichia coli, 1812446); 32 µg/mL in data set [3] (setting [14]); 32 µg/mL in [3] (setting [15]); 512 µg/mL (≈ 1470 µM) in data set [3] (Pseudomonas aeruginosa, 6817). Further, the minimum inhibitory concentration (MIC) was determined as 128 µg/mL in data set [5] (setting [16]); 128 µg/mL in data set [5] (setting [17]); 512 µg/mL (≈ 1470 µM) in data set [5] (setting [18]); 16 µg/mL in data set [6] (setting [19]); 8 µg/mL in [6] (setting [20]); 256 µg/mL (≈ 733 µM) in [6] (Bacillus cereus, 6591). For the same compound, the minimum inhibitory concentration (MIC) in [7] (Escherichia coli) came out at 1020 µg/mL (≈ 2930 µM); in data set [8] (setting [21]), 32 µg/mL; in data set [8] (setting [22]), 32 µg/mL; in data set [8] (Escherichia coli, 6881), 128 µg/mL (≈ 366 µM); in data set [9] (setting [23]), 256 µg/mL; in [9] (setting [24]) it was 256 µg/mL. The MIC is above 512 µg/mL in [9] (Escherichia coli, 2101123); 32 µg/mL in data set [10] (setting [25]); 32 µg/mL in [10] (setting [26]); 512 µg/mL (≈ 1470 µM) in data set [10] (Staphylococcus aureus, 7314). Moreover, the “cytotoxic activity against RAW 264.7 (MTT cell viability)” value (from here on “cytotoxic activity”) in data set [4] is 200 µg/mL.
Take `CC1(C)S[C@@H]2[C@H](NC(=O)[C@H](N)c3ccc(O)cc3)C(=O)N2[C@H]1C(=O)O` [AMX, Amoxicillin]: the minimal inhibitory concentration (MIC) amounted to 16 µg/mL in data set [2] (setting [12]); 16 µg/mL in data set [2] (setting [13]); 256 µg/mL (≈ 701 µM) in [2] (Escherichia coli, 1812446); 32 µg/mL in [3] (setting [14]); 16 µg/mL in data set [3] (setting [15]); 512 µg/mL (≈ 1400 µM) in data set [3] (Pseudomonas aeruginosa, 6817). Also, the minimum inhibitory concentration (MIC) in [5] (setting [16]) was found to be 32 µg/mL; in data set [5] (setting [17]), 32 µg/mL; in [5] (setting [18]), 512 µg/mL (≈ 1400 µM); in data set [6] (setting [19]), 8 µg/mL; in data set [6] (setting [20]), 8 µg/mL; in data set [6] (Bacillus cereus, 6591), 256 µg/mL (≈ 701 µM). The minimal inhibitory concentration (MIC) was 128 µg/mL (≈ 350 µM) in data set [7] (Escherichia coli); 32 µg/mL in data set [8] (setting [21]); 16 µg/mL in data set [8] (setting [22]); 128 µg/mL (≈ 350 µM) in [8] (Escherichia coli, 6881); 8 µg/mL in [9] (setting [23]); 8 µg/mL in data set [9] (setting [24]). Also, the MIC in data set [9] (Escherichia coli, 2101123) amounted to 256 µg/mL (≈ 701 µM); in [10] (setting [25]), 32 µg/mL; in data set [10] (setting [26]), 16 µg/mL; in [10] (Staphylococcus aureus, 7314), 512 µg/mL (≈ 1400 µM).
On to `CO/N=C(\C(=O)N[C@@H]1C(=O)N2C(C(=O)O)=C(COC(C)=O)CS[C@H]12)c1csc(N)n1` [CTX, Cefotaxime], for which the “CFU, antibiotic alone” value in data set [1] (cefotaxime 35 mg.kg^−1 i.p.) is on record as “efficient reduction in CFU”. In addition, the minimum inhibitory concentration (MIC) in data set [2] (setting [12]) was 16 µg/mL; in data set [2] (setting [13]), 16 µg/mL; in [2] (Escherichia coli, 1812446), 256 µg/mL (≈ 562 µM); in data set [3] (setting [14]), 8 µg/mL; in data set [3] (setting [15]) it was 8 µg/mL; in data set [3] (Pseudomonas aeruginosa, 6817), 64 µg/mL (≈ 141 µM). Besides, the MIC was determined as 8 µg/mL in [5] (setting [16]); 8 µg/mL in [5] (setting [17]); 128 µg/mL (≈ 281 µM) in data set [5] (setting [18]); 8 µg/mL in data set [6] (setting [19]); 8 µg/mL in [6] (setting [20]); 64 µg/mL (≈ 141 µM) in [6] (Bacillus cereus, 6591). Besides, the minimal inhibitory concentration (MIC) in data set [7] (setting [27]) was determined as 4 µg/mL; in data set [7] (setting [28]), 4 µg/mL; in data set [7] (Escherichia coli) it was 32 µg/mL (≈ 70.3 µM); in data set [8] (setting [21]), 8 µg/mL; in [8] (setting [22]), 8 µg/mL; in data set [8] (Escherichia coli, 6881), 64 µg/mL (≈ 141 µM). For the same compound, the MIC in data set [9] (setting [23]) stood at 8 µg/mL; in [9] (setting [24]) it was 8 µg/mL; in data set [9] (Escherichia coli, 2101123) it was 128 µg/mL (≈ 281 µM); in [10] (setting [25]), 8 µg/mL; in data set [10] (setting [26]) it was 8 µg/mL; in [10] (Staphylococcus aureus, 7314) it was 128 µg/mL (≈ 281 µM).
In the case of `CNC(C)C1CCC(N)C(OC2C(N)CC(N)C(OC3OCC(C)(O)C(NC)C3O)C2O)O1` (centres unmarked) [GEN, Gentamicin], the MIC in data set [2] (setting [12]) came to 128 µg/mL; in data set [2] (setting [13]), 128 µg/mL; in [2] (Escherichia coli, 1812446), 512 µg/mL (≈ 1070 µM); in [3] (setting [14]), 8 µg/mL; in data set [3] (setting [15]), 8 µg/mL; in [3] (Pseudomonas aeruginosa, 6817), 32 µg/mL (≈ 67 µM). For the same compound, the minimal inhibitory concentration (MIC) in [5] (setting [16]) came to 8 µg/mL; in [5] (setting [17]) it was 8 µg/mL; in data set [5] (setting [18]) it was 64 µg/mL (≈ 134 µM); in data set [6] (setting [19]) it was 4 µg/mL; in data set [6] (setting [20]), 4 µg/mL; in [6] (Bacillus cereus, 6591) it was 32 µg/mL (≈ 67 µM). In addition, the MIC in [7] (setting [27]) amounted to 4 µg/mL; in data set [7] (setting [28]), 4 µg/mL; in data set [7] (Escherichia coli), 32 µg/mL (≈ 67 µM); in [8] (setting [21]), 4 µg/mL; in data set [8] (setting [22]), 4 µg/mL; in [8] (Escherichia coli, 6881) it was 32 µg/mL (≈ 67 µM). In addition, the minimum inhibitory concentration (MIC) was 128 µg/mL in data set [9] (setting [23]); 128 µg/mL in data set [9] (setting [24]); 256 µg/mL (≈ 536 µM) in data set [9] (Escherichia coli, 2101123); 8 µg/mL in [10] (setting [25]); 8 µg/mL in data set [10] (setting [26]); 64 µg/mL (≈ 134 µM) in [10] (Staphylococcus aureus, 7314). For the same compound, the “cytotoxic activity” value in [4] came out at 150 µg/mL. Further, the “CFU, antibiotic alone” value in [11] (gentamicin 10 mg.kg^−1 i.p.) was “efficient CFU decline”.
For `CC1(C)S[C@@H]2[C@H](NC(=O)Cc3ccccc3)C(=O)N2[C@H]1C(=O)O` [Penicillin G], in data set [4], the “cytotoxic activity” value amounted to 150 µg/mL.
For the compound Mastoparan-L, the “cytotoxic activity” value in data set [4] was 10 µg/mL.
